The nature of data set [1]: Drug level in Swiss mouse brain at 30 mg/kg, po administered twice daily via gavage for 5 days and measured post last dose by LC-MS/MS analysis. It is filed as ADME, organism-based. The conditions noted are these: in vivo, 120 h, time 5 day. The procedure, abridged: (§1)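 Female Swiss mice (n=3) given 30 mg/kg in 0.5% CMC/Tween 80 by oral gavage twice daily for 5 days, with two vehicle controls. After sacrifice, liver, kidney, lung, uterus and brain were collected, homogenized in water and solvent-extracted. Drug concentration (ng/g) measured by LC-MS/MS.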

The next data set has as its system SK-OV-3. Briefly: Antitumor activity against human SK-OV-3 cells xenografted in po dosed CD1 nude mouse assessed as reduction in tumor volume administered once daily for 27 days and measured at 3 days interval during compound dosing. The conditions noted are these: dose mg/kg 2.5-10, time 27.0 day. It is filed as functional, organism-based. In a few lines:
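Female CD1 nude mice bearing subcutaneous SK-OV-3 xenografts, randomized at average tumor size 120–130 mm³, five per group. Given oral doses of 2.5, 5 or 10 mg/kg once daily for 27 days alongside a vehicle control. Tumor volume from caliper length and width as (width² × length)/2, tracked every third day. Two-way ANOVA with Dunnett's test, n=5.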
(In general: A xenograft is tissue or cells of one species grown in another, often human tumour cells in immunodeficient mice.)

The target of data set [2] is Inhibitor of nuclear factor kappa-B kinase subunit epsilon (Homo sapiens) (UniProt Q14164). Put plainly: Inhibition of human IKBKE at 1 uM using fluorescently labeled peptide substrate measured after 3 hrs by microfluidic mobility shift assay relative to control. The procedure, abridged:
(§2)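 Single-concentration screen at 1 µM in duplicate, 1% final DMSO. Kinase (typically 1 nM), fluorescently labeled peptide substrate (typically 1 µM), ATP at Km and Mg²⁺ incubated about 3 h at 25 °C, then EDTA-quenched. Substrate and phosphorylated product separated by microfluidic electrophoresis and quantified by fluorescence.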

The target in data set [3] is Glycogen synthase kinase-3 beta (Homo sapiens) (UniProt P49841). Put plainly: Inhibition of human GSK3B at 1 uM using fluorescently labeled peptide substrate measured after 3 hrs by microfluidic mobility shift assay relative to control. In a few lines:
as §2

The nature of data set [4]: Drug level in Swiss mouse uterus at 30 mg/kg, po administered twice daily via gavage for 5 days and measured post last dose by LC-MS/MS analysis. It is filed as ADME, organism-based. The conditions noted are these: time 5 day, read-out: Drug uptake. The procedure, abridged: as §1
Data set [5] in a line: Tmax in Swiss mouse at 10 mg/kg, po via gavage by LC-MS/MS analysis. It is filed as ADME, organism-based. The conditions noted are these: in vivo. In a few lines: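 Female Swiss mice (n=3/group) were fasted overnight, then gavaged with compound in 0.5% CMC/0.5% Tween 80 at 10 mL/kg. Serial blood samples at 0.16, 0.5, 1, 2, 4, 6 and 8 h were taken into heparinized tubes and spun to plasma. Plasma was extracted with acetonitrile containing verapamil (400 ng/mL) and quantified by LC-MS/MS against plasma calibration curves. Tmax was derived from the concentration–time profile.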

The subject of a further data set is HCT-116. Briefly: Antitumor activity against human HCT-116 cells xenografted in CD1 nude mouse assessed as tumor growth inhibition at 2.5 mg/kg, po administered once daily for 21 days and measured on day 3. It is filed as functional, organism-based. The conditions noted are these: time 21.0 day. The procedure, abridged: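 Female CD1 nude mice bearing subcutaneous HCT116 xenografts, randomized at average tumor size 120–130 mm³, five per group. Dosed orally once daily at 2.5, 5, 10 or 20 mg/kg for 21 days alongside a vehicle control. Caliper measurement of tumor volume as (width² × length)/2, monitored every third day.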

The subject of the next data set is PC-3. Put plainly: Antiproliferative activity against human PC-3 cells after 48 hrs by MTT assay. It is filed as functional, cell-based. The conditions noted are these: PC-3, 48 h. The procedure, abridged:
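PC3 cells grown in RPMI 1640 with 10% FBS and 1% penicillin/streptomycin at 37 °C, 5% CO2, seeded at 10000 cells/well. Treated 48 h across 20 µM–0.001 µM. MTT (5 mg/mL in PBS) added for 4 h, then DMSO solubilization and absorbance at 550 nm. Four-parameter nonlinear fit of % inhibition.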
Background: Formazan colour is commonly taken as a measure of viable cells.

Data set [6] concerns the target Voltage-gated inwardly rectifying potassium channel KCNH2 (Homo sapiens, UniProt Q12809). Put plainly: Inhibition of human ERG by patch-clamp assay. On the technique in general: Patch clamp records ionic current or voltage across a cell membrane.
The target of data set [7] is 3-phosphoinositide-dependent protein kinase 1 (Homo sapiens) (UniProt O15530). Briefly: Inhibition of human PDK1 at 1 uM using fluorescently labeled peptide substrate measured after 3 hrs by microfluidic mobility shift assay relative to control.
Chain of 3-phosphoinositide-dependent protein kinase 1 (Homo sapiens) (O15530 whole entry, looked up): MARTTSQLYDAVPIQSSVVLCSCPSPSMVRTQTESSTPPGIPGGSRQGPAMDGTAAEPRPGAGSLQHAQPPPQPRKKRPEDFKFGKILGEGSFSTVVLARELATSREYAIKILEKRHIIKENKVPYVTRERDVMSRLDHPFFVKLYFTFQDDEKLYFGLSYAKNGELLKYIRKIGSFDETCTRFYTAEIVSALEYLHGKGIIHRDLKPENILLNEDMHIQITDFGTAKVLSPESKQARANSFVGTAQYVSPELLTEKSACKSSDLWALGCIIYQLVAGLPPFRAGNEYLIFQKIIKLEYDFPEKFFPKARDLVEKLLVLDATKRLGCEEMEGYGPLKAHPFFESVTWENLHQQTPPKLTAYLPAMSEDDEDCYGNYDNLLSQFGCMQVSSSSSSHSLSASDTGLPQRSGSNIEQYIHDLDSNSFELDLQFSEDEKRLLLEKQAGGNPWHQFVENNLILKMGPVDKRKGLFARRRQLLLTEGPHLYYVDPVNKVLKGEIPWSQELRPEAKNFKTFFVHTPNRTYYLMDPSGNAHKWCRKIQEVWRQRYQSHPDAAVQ
The nature of data set [8]: Metabolic stability in mouse liver microsomes assessed as parent compound remaining at 10 uM remaining after 120 mins in presence of NADPH by HPLC analysis. It is filed as ADME, Microsome. The conditions noted are these: read-out: Stabilty. In a few lines: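 Compound at 10 µM was incubated with 0.5 mg/mL liver microsomes and 1 mM NADPH (final). Samples were taken at 0, 15, 30, 60 and 120 min and stopped with acetonitrile, then centrifuged and the supernatant analysed by HPLC. Percent parent remaining was set relative to the 0 min peak area (100%).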

Data set [9] can be described thus: Toxicity in Swiss mouse assessed as morphological changes in brain at 30 mg/kg, po administered twice daily via gavage for 5 days and measured post last dose. The conditions noted are these: in vivo, 120 h, time 5 day. It is filed as organism-based. In a few lines:
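Female Swiss mice (3 treated, 2 controls) were gavaged twice daily for 5 days, with compound in 0.5% CMC and Tween 80. After the last dosing the animals were sacrificed. Liver, kidney, lung, uterus and brain were excised and inspected visually for morphology and color change.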

Data on 1 molecule can be found in ChEMBL document CHEMBL4699485, “Discovery and Development of SPR519 as a Potent, Selective, and Orally Bioavailable Inhibitor of PI3Kα and mTOR Kinases for the Treatment of Solid Tumors” (J Med Chem, 2020).

In general, inhibition refers to the change of the read-out against control, counted positive when it falls. A word on the Tmax: it is the time from dosing to the highest level. What is called EC50 is the midpoint of the concentration-response curve. Usually IC50 stands for the point on the concentration scale where inhibition reaches its midpoint. Read a low IC50 as inhibition by little substance.

SMILES strings stand for the structures. Calls of active or inactive are those of the source. No cut-off for these calls is given here.

Chain of Inhibitor of nuclear factor kappa-B kinase subunit epsilon (Homo sapiens) (Q14164 whole entry): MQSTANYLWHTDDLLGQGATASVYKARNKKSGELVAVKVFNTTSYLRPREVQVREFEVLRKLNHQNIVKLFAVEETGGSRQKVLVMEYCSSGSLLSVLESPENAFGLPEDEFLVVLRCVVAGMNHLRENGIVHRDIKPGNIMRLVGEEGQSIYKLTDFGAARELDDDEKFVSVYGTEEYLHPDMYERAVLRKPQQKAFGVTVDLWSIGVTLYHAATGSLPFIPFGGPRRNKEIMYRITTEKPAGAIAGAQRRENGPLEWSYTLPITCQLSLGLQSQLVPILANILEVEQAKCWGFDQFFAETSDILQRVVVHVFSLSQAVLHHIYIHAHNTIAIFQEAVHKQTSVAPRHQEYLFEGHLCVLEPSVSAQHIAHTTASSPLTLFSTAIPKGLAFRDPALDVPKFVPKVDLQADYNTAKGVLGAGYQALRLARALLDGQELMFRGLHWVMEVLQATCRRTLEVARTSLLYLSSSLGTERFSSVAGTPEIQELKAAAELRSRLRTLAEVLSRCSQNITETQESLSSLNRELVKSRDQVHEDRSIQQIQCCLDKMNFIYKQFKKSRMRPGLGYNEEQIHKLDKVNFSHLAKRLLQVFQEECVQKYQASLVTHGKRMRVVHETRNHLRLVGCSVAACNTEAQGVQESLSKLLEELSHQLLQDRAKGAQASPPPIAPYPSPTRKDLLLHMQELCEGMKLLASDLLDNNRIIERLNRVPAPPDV
Chain of Glycogen synthase kinase-3 beta (Homo sapiens) (P49841 whole entry, looked up): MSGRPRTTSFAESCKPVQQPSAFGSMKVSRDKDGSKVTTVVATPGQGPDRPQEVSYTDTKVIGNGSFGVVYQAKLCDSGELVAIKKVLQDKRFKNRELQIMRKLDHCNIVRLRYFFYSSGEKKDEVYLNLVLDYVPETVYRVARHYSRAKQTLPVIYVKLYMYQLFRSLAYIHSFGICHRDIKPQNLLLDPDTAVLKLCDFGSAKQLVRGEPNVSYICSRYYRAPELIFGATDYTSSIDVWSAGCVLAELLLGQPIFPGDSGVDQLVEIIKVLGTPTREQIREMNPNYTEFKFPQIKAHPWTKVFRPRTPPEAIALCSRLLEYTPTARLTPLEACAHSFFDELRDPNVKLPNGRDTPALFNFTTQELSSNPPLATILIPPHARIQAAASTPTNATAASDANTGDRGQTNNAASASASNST
Chain of Voltage-gated inwardly rectifying potassium channel KCNH2 (Q12809 whole entry): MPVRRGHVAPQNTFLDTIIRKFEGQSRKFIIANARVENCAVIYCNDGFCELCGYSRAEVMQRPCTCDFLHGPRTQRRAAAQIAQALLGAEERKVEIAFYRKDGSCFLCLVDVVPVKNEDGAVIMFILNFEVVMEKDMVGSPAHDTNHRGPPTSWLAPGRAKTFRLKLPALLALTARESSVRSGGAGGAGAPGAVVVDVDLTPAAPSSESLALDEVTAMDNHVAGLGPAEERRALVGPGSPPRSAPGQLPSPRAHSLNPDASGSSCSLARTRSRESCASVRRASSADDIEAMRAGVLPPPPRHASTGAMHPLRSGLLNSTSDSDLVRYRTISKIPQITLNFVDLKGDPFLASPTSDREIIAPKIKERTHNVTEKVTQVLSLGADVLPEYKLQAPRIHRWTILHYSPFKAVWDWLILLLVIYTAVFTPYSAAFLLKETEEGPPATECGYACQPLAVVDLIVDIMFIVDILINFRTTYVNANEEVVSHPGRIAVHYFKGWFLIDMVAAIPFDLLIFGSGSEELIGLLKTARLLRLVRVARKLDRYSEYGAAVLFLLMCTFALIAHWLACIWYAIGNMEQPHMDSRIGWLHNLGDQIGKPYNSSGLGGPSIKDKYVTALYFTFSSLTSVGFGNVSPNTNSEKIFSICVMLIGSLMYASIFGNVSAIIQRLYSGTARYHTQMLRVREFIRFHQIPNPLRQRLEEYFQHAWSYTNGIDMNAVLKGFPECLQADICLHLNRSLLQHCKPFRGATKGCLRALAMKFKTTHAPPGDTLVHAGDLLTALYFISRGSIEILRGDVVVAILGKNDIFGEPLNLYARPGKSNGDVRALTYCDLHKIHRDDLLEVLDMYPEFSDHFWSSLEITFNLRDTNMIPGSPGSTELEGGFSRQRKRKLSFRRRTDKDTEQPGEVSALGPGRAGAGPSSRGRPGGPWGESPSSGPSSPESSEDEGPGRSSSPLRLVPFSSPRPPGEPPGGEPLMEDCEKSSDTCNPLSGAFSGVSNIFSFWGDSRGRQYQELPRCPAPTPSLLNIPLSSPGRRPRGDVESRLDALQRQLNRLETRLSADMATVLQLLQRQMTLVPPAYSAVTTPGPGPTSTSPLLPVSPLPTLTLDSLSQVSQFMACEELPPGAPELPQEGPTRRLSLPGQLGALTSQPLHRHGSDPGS

Consider `CN(C)C(=O)c1ccc(Oc2nc(-c3cnc(N)s3)nc(N3CCOCC3)n2)cc1`, for which the Drug uptake result in data set [1] is listed as “Not Active”. Also, the results for the Activity entry (in the data set with SK-OV-3; in [9]) were “Dose-dependent effect” and “Non-Toxic”, respectively. For the same molecule, the inhibition in data set [2], in data set [3] and in data set [7] was -1% throughout. The concentration at 120 h in data set [4] was determined as 10 ng/g. The time of peak concentration (Tmax) in data set [5] is 1.67 h. For the same molecule, in the data set on HCT-116, the TGI result was “Active”. The same molecule displayed an EC50 with PC-3 of 480 nM. In data set [6], this molecule displayed a half-maximal inhibitory concentration (IC50) of over 10000 nM. Moreover, the remaining at 2 h, 10 µM in [8] is 103%.
